Screening data as filed in PubChem.
Only some compounds are listed: those with a hit (about 2% of all), similar ones and a draw of the others.
CHRM5 agonist: agonists of human muscarinic M5 receptor (CHRM5) | CHO-K1 hM5 cells, Fluo-8 calcium fluorescence; 0% DMSO wells, 100% maximal acetylcholine response | actives 0.19% (n = 360,000) | AID 624037 | P08912 | activation, % at 3 µM;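 active = activation above the run's mean over test compounds plus 3 SD, cut at about 23% in these data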;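 note: signal is peak over basal fluorescence ratio across the kinetic read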
Target sequence (P08912 whole entry, looked up): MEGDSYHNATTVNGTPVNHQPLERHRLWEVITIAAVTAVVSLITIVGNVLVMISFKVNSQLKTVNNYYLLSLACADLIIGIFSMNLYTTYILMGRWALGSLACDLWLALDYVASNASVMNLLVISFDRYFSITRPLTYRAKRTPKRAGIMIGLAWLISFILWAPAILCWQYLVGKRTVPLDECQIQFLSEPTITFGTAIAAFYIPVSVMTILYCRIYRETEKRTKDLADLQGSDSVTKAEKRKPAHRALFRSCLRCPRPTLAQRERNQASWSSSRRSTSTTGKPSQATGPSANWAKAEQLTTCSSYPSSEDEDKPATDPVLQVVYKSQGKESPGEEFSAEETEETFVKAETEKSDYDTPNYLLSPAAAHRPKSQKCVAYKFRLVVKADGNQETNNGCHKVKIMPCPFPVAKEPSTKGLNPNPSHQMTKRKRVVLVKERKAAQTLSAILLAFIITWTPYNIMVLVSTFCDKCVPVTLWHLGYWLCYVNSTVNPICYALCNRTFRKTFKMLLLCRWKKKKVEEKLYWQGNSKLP
CHRM5 PAM: positive allosteric modulators of human muscarinic M5 receptor; P08912; actives 0.3% (n = 360,000); CHO-K1 hM5, Fluo-8 calcium, ACh EC20 PAM; 0% = ACh EC20, 100% = ACh EC100; activation, % at 3 µM;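 active = activation above the run cutoff, the mean activation of all test compounds plus 3 SD, cut at about 18% in these data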
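system = human M5 receptor in CHO-K1 cells | compound = one concentration, 3 µM final (nominal) | schedule = Post-acetylcholine fluorescence recording 140 s | signal = Fluo-8 calcium dye fluorescence, kinetic read | benchmarks = low control EC20 acetylcholine (0%), high control EC100 acetylcholine (100%) | repeats = singlicate, one well per test compound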
CHRM5 antagonist: blocks acetylcholine activation of human M5 receptor; CHO-hM5 cells, Fluo-8 calcium fluorescence, ACh EC80; P08912; inhibition, % at 3 µM; actives 0.59% (n = 360,000);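 active = inhibition above a per-plate cutoff, the mean of that plate's test compounds plus 3 SD, cut at about 27% in these data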;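 note: 0% = acetylcholine EC80 with DMSO and 100% = DMSO without agonist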
M1 PAM: potentiates human M1 receptor response to acetylcholine | P11229 | CHO-K1 hM1, Fluo-8 calcium fluorescence, ACh EC20; 0% = ACh EC20, 100% = maximal ACh | activation, % at 3 µM | actives 0.088% (n = 360,000); in the data active = activation above about 19%, passing the limit was not always enough
M1 antag: human CHRM1 antagonism. P11229. CHO-K1 hM1, Fluo-8 calcium fluorescence, ACh EC80 antagonist. actives 1.3% (n = 360,000). inhibition, % at 3 µM;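 active = percent inhibition above its own plate's cutoff, namely the mean of that plate's compound wells plus 3 SD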;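 note: peak over basal fluorescence ratio during 140 s after agonist addition; 0% = ACh EC80 plus DMSO and 100% = DMSO alone without agonist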
CHRM1 agonist: activates human CHRM1 receptor; P11229; CHO-K1 hM1, Fluo-8 calcium fluorescence, agonist mode; 0% DMSO, 100% acetylcholine EC100; activation, % at 3 µM; actives 0.33% (n = 360,000); AID 588814;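 active = activation above the run's mean compound activation plus 3 SD, cut at about 16% in these data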;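 note: peak over basal fluorescence ratio within a 140 s kinetic read after compound addition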
* marks the source's active call; other numbers are inactive results; nt = no result given.

SMILES | CHRM5 agonist | CHRM5 PAM | CHRM5 antagonist | M1 PAM | M1 antag | CHRM1 agonist
CN1CCN(/N=C/c2ccc(OCc3ccccc3)cc2)CC1 | -18 | -28 | 4 | -25 | 58* | -5
CC[N+](C)(C)c1cccc(O)c1 | 8 | -8 | -4 | -1 | -26 | 16*
O=C(COc1ccc2ccccc2c1)Nc1ccc(Cc2ccncc2)cc1 | 6 | -22 | 25 | -20 | 43* | 0
CN(C(=O)CO/N=C/c1ccc(OC(F)F)cc1)C1CCS(=O)(=O)C1 (centres undefined) | 4 | 19* | -6 | 17 | -12 | -6
CCOC(=O)C1CCCN(C(=O)CCn2nnnc2CN2CCOCC2)C1 (centres undefined) | 1 | 0 | 5 | -13 | 17 | 32*
CCc1c(C#N)c(SCCC(=O)Nc2ccc(F)cc2)nc2c1C(=O)CC(C)(C)C2 | -1 | -26 | 15 | -18 | 38* | 0
CC(=O)c1c(C)oc2ccc(N(C(C)=O)S(=O)(=O)c3ccc(F)cc3C)cc12 | -4 | -3 | 6 | 11 | -12 | -3
COc1cc(CN2CCC(Cc3ccccc3)CC2)c([N+](=O)[O-])cc1OC | -10 | -2 | 7 | 8 | -17 | -3
CCN=C(NCC)SC1CC(=O)N(c2cccc(OCC)c2)C1=O (centres undefined) | 5 | -19 | 28* | -12 | 44* | 2
CC(C)Cn1cc(-c2cccc3nccn23)cn1 | -1 | -1 | 2 | 5 | -7 | -5
CC1(c2ccc(OC(F)F)cc2)NC(=O)N(CC(=O)Nc2ccccc2)C1=O (centres undefined) | 44* | -4 | 16 | -11 | 26* | 46*
C=CCC1(CC=C)CCCN1C(=O)c1ccc2oc(CCCC)nc2c1 | -6 | -8 | 15 | -4 | -5 | -7
CC(C)(C)N(Cc1cc2ccccc2[nH]c1=O)C(=O)c1cccc([N+](=O)[O-])c1 | -14 | -15 | 3 | -21 | 57* | -5
CCOC(=O)c1ccc(NC(=O)CSc2nnc(-c3cccs3)n2C)cc1 | 3 | 21* | -8 | 10 | -27 | -2
COC(=O)c1sccc1NC(=O)c1cc(-c2cc(C)ccc2C)nc2ccccc12 | 1 | -3 | 0 | -1 | 2 | -4
CCN1CCN(c2ncnc3sc(C)c(-c4ccccc4)c23)CC1 | -6 | -6 | 9 | -16 | 29* | -11
O=C(N/N=C/c1ccc2cccc(OCc3ccccc3)c2n1)c1ccc(Cl)cc1 | -2 | -17 | 11 | -10 | 34* | -1
CSCC[C@H](NC(=O)c1ccc2ccccc2c1)C(=O)N1CCC2(CC1)NCCc1[nH]cnc12 | -6 | -6 | 27* | -21 | 20 | -14
CCN(CC)CCNC(=O)c1ccc(NC(=O)c2cccc(S(=O)(=O)N3c4ccccc4CC3C)c2)cc1 (centres undefined) | -8 | -15 | 98* | -23 | 100* | -6
Cc1cc2nc(CN(C)C(=O)C3CCC(=O)N(C4CCCC4)C3)[nH]c2cc1C (centres undefined) | 0 | -5 | 5 | 9 | -21 | -5
CC1CCN(CC(=O)N2CC(=O)Nc3ccccc32)CC1 | -2 | -1 | 3 | 3 | -4 | -6
CCOC(=O)C1CCN(CCC(=O)Nc2ccc(Cl)cc2)CC1 | 0 | -6 | 0 | -5 | 8 | -4
Cc1onc(-c2ccccc2)c1C(=O)NC(=S)NNC(=O)c1ccc(O)cc1O | -1 | -2 | 1 | 7 | -23 | -7
CCCN1CCC(NC(=S)Nc2cccc(Cl)c2Cl)CC1 | -9 | -16 | 1 | 9 | -13 | 26*
C=CCCC(=O)N1C[C@H]2CON(C)[C@H]2C[C@H]1c1ccc(N2CCCCC2)cc1 | -1 | -5 | -4 | 7 | 1 | -7
O=C(NCc1ccccc1)C1c2ccccc2OCC(=O)N1Cc1ccccc1 (centres undefined) | 3 | -4 | 5 | nt | nt | nt
CC(=O)c1c(C)[nH]c(C(=O)Nc2cccc(C#N)c2)c1C | 5 | -4 | 0 | -3 | 5 | 2
